Each block holds one compound with its values, some of them ahead of it. Calls of active or inactive are those of the source. The calls are words filed in the database; no cut-off is given here. Square brackets hold non-standard residues; d marks the D form. Peptide text beside a SMILES is read from it. * marks the point of attachment. Bpa = N[C@@H](Cc1ccc(C(=O)c2ccccc2)cc1)C(=O)O; Bip = N[C@@H](Cc1ccc(-c2ccccc2)cc1)C(=O)O; Dip = N[C@H](C(=O)O)C(c1ccccc1)c1ccccc1; 1Nal = N[C@@H](Cc1cccc2ccccc12)C(=O)O; Bta = N[C@@H](Cc1csc2ccccc12)C(=O)O; Acetyl(2-thienyl) = O=C(Cc1cccs1)*
Tests used:
Serum = assay: Drug level in rat serum treated with (S)-2-((S)-2-((S)-1-((S)-2-((S)-2-((S)-3-(1H-indol-3-yl)-2-(2-(thiophen-2-yl)acetamido)propanamido)-3-(1H-indol-2-yl)propanamido)-5-guanidinopentanoyl)pyrrolidine-2-carboxamido)-5-guanidinopentanamido)succinamide at 1 mM after 120 mins by RP-HPLC analysis; assay type: ADME, cell-free; conditions: 2 h, 1000 µM
Neuromedin-U receptor 1 = biological target: T1, Neuromedin-U receptor 1 (Mus musculus, UniProt O55040); assay: Agonist activity at mouse NMUR1 expressed in HEK293 cells assessed as induction of calcium mobilization after 18 hrs by Fluo-4 AM dye based FLIPR assay; assay type: functional, cell-based
T1 sequence (O55040 whole entry): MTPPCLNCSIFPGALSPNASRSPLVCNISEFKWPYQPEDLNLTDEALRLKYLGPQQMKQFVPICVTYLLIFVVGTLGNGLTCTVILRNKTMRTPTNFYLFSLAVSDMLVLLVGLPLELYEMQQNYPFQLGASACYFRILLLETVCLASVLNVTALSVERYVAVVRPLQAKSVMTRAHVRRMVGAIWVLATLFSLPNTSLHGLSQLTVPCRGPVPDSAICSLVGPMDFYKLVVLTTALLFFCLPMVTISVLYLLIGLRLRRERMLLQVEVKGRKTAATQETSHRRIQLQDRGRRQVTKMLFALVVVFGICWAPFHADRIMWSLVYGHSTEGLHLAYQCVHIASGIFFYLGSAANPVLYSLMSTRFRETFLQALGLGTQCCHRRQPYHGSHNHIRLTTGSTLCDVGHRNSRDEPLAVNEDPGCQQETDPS

Rattus norvegicus = organism: Rattus norvegicus; assay: Stability in rat serum at 1 mM at 120 mins by RP-HPLC/MS analysis
[1] = biological target: Neuromedin-U receptor 2 (Homo sapiens) (UniProt Q9GZQ4); assay: Agonist activity at human NMUR2 expressed in CHO cells assessed as induction of Ca2+ flux at 10 nM after 18 hrs by Fluo-4 AM dye based FLIPR assay relative to NMU; assay type: functional, cell-based
Sequence of Neuromedin-U receptor 2 (Homo sapiens) (Q9GZQ4 whole entry): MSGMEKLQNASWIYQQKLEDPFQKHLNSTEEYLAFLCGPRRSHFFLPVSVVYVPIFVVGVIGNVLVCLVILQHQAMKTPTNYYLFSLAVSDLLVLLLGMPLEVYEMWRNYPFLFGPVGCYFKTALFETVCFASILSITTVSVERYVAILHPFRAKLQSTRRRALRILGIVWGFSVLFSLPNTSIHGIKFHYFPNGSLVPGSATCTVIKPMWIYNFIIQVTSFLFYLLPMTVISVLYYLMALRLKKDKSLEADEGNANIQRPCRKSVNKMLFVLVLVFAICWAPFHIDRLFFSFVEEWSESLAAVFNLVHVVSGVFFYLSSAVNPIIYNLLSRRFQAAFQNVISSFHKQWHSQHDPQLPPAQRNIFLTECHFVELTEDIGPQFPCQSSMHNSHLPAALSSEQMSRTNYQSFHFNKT
Outline: (§1)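 Human NMUR1 or NMUR2 stably expressed in CHO cells was assayed by Fluo-4 AM (4 μM, 40 min) FLIPR calcium flux, with cells seeded 18 h before. Peptides were tested at single concentrations of 0.1, 10 or 100 nM. Maximal response is expressed as % of hNMU at 1000 nM (=100%).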

[2] = biological target: T2, Neuromedin-U receptor 1 (Homo sapiens) (UniProt Q9HB89); assay: Agonist activity at human NMUR1 expressed in CHO cells assessed as induction of Ca2+ flux at 0.1 nM after 18 hrs by Fluo-4 AM dye based FLIPR assay relative to NMU; assay type: functional, cell-based; outline: as §1
T2 sequence (whole entry): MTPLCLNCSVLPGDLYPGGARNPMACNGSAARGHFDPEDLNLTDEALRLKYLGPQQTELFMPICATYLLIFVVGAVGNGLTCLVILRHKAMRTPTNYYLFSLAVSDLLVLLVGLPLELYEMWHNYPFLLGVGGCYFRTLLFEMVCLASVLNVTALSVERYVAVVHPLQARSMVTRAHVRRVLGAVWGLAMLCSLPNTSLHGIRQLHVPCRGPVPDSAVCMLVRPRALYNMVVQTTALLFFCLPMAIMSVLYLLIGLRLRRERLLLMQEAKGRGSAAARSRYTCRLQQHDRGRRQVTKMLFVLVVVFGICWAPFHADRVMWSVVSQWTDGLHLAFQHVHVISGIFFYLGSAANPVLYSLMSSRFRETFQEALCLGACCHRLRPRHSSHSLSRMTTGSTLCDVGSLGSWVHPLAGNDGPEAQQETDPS

[3] = biological target: T2, Neuromedin-U receptor 1 (Homo sapiens); assay: Agonist activity at human NMUR1 expressed in CHO cells assessed as induction of Ca2+ flux at 0.1 to 10 nM after 18 hrs by Fluo-4 AM dye based FLIPR assay relative to NMU; assay type: functional, cell-based; outline: as §1
[4] = biological target: T2, Neuromedin-U receptor 1 (Homo sapiens); assay: Agonist activity at human NMUR1 expressed in CHO cells assessed as induction of Ca2+ flux at 100 nM after 18 hrs by Fluo-4 AM dye based FLIPR assay relative to NMU; assay type: functional, cell-based; outline: as §1
[5] = biological target: Neuromedin-U receptor 2 (Homo sapiens) (UniProt Q9GZQ4); assay: Agonist activity at human NMUR2 expressed in CHO cells assessed as induction of Ca2+ flux at 100 nM after 18 hrs by Fluo-4 AM dye based FLIPR assay relative to NMU; assay type: functional, cell-based; outline: as §1

Drug metabolism (Serum): Metabolite_Detected
Structure (SMILES): O=C(Cc1cccs1)N[C@@H](Cc1c[nH]c2ccccc12)C(=O)N[C@@H](Cc1c[nH]c2ccccc12)C(=O)O

EC50 (Neuromedin-U receptor 1): 0.42 nM
Structure (SMILES): CC(C)C[C@H](NC(=O)[C@H](Cc1ccccc1)NC(=O)[C@H](Cc1ccc(O)cc1)NC(=O)CNC(=O)[C@H](CCCCN)NC(=O)[C@H](CO)NC(=O)[C@H](CCC(N)=O)NC(=O)CNC(=O)[C@@H](NC(=O)[C@H](CO)NC(=O)[C@@H]1CCCN1C(=O)[C@H](CO)NC(=O)[C@H](CCC(N)=O)NC(=O)[C@H](Cc1ccc(O)cc1)NC(=O)[C@H](CCC(=O)O)NC(=O)[C@H](C)NC(=O)[C@H](CCCCN)NC(=O)[C@@H](N)Cc1ccccc1)C(C)C)C(=O)N[C@@H](Cc1ccccc1)C(=O)N[C@@H](CCCNC(=N)N)C(=O)N1CCC[C@H]1C(=O)N[C@@H](CCCNC(=N)N)C(=O)N[C@@H](CC(N)=O)C(N)=O (H-FKAEYQSPSVGQSKGYFLFRPRN-NH2)

remaining at 2 h, 1000 µM (Rattus norvegicus): 52%
Drug metabolism (Serum): Metabolite_Detected
Structure (SMILES): N=C(N)NCCC[C@H](NC(=O)[C@@H]1CCCN1C(=O)[C@H](CCCNC(=N)N)NC(=O)[C@H](Cc1c[nH]c2ccccc12)NC(=O)[C@H](Cc1c[nH]c2ccccc12)NC(=O)Cc1cccs1)C(=O)O ({Acetyl(2-thienyl)}-WWRPR-OH)

Activity [1]: inactive
Structure (SMILES): COc1ccc(C[C@H](NC(=O)[C@H](Cc2c[nH]c3ccccc23)NC(=O)Cc2cccs2)C(=O)N[C@@H](CCCNC(=N)N)C(=O)N2CCC[C@H]2C(=O)N[C@@H](CCCNC(=N)N)C(=O)N[C@@H](CC(N)=O)C(N)=O)cc1 ({Acetyl(2-thienyl)}-WY(Me)RPRN-NH2)

Activity [1]: inactive
Structure (SMILES): N=C(N)NCCC[C@H](NC(=O)[C@@H]1CCCN1C(=O)[C@H](CCCNC(=N)N)NC(=O)[C@H](Cc1cccc2ccccc12)NC(=O)[C@H](Cc1c[nH]c2ccccc12)NC(=O)Cc1cccs1)C(=O)N[C@@H](CC(N)=O)C(N)=O ({Acetyl(2-thienyl)}-W[1Nal]RPRN-NH2)

Activity [1]: inactive
Activity [2]: Active
Structure (SMILES): N=C(N)NCCC[C@H](NC(=O)[C@@H]1CCCN1C(=O)[C@H](CCCNC(=N)N)NC(=O)[C@H](Cc1ccc(-c2ccccc2)cc1)NC(=O)[C@H](Cc1c[nH]c2ccccc12)NC(=O)Cc1cccs1)C(=O)N[C@@H](CC(N)=O)C(N)=O ({Acetyl(2-thienyl)}-W[Bip]RPRN-NH2)

Activity [1]: inactive
Activity [2]: Active
Structure (SMILES): N=C(N)NCCC[C@H](NC(=O)[C@@H]1CCCN1C(=O)[C@H](CCCNC(=N)N)NC(=O)[C@H](Cc1ccc(C(=O)c2ccccc2)cc1)NC(=O)[C@H](Cc1c[nH]c2ccccc12)NC(=O)Cc1cccs1)C(=O)N[C@@H](CC(N)=O)C(N)=O ({Acetyl(2-thienyl)}-W[Bpa]RPRN-NH2)

Activity [3]: Active
Structure (SMILES): N=C(N)NCCC[C@H](NC(=O)[C@@H]1CCCN1C(=O)[C@H](CCCNC(=N)N)NC(=O)[C@H](Cc1csc2ccccc12)NC(=O)[C@H](Cc1c[nH]c2ccccc12)NC(=O)Cc1cccs1)C(=O)N[C@@H](CC(N)=O)C(N)=O ({Acetyl(2-thienyl)}-W[Bta]RPRN-NH2)

Activity [4]: inactive
Activity [5]: inactive
Structure (SMILES): N=C(N)NCCC[C@H](NC(=O)[C@@H]1CCCN1C(=O)[C@H](CCCNC(=N)N)NC(=O)[C@@H](NC(=O)[C@H](Cc1c[nH]c2ccccc12)NC(=O)Cc1cccs1)C(c1ccccc1)c1ccccc1)C(=O)N[C@@H](CC(N)=O)C(N)=O ({Acetyl(2-thienyl)}-W[Dip]RPRN-NH2)

— ChEMBL document CHEMBL4014341, “Discovery of a Human Neuromedin U Receptor 1-Selective Hexapeptide Agonist with Enhanced Serum Stability” (J Med Chem, 2017)
